Experimental findings from ChEMBL document CHEMBL1139460 (J Med Chem, 2005) are described below.

Active and inactive are the calls of the source. The rule behind the calls is not given here.

Series [1] has as its target T1, GABA-A receptor; alpha-1/beta-3/gamma-2 (Homo sapiens) (UniProt P14867+P18507+P28472). The series is described as follows: Efficacy at human recombinant GABAA alpha-1-beta-3-gamma-2 receptor expressed in Xenopus laevis oocytes by two electrode voltage clamp method relative to GABA. In kind it is cell-based. To be noted: Oocyte. A general note: Two-electrode voltage clamp is typically applied to oocytes expressing channels or transporters.

The target of series [2] is T2, GABA-A receptor; alpha-2/beta-3/gamma-2 (Homo sapiens) (UniProt P18507+P28472+P47869). The series is described as follows: Efficacy at human recombinant GABAA alpha-2-beta-3-gamma-2 receptor expressed in Xenopus laevis oocytes by two electrode voltage clamp method relative to GABA. The class given is cell-based. To be noted: Oocyte. In outline: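 Human α2β3γ2 GABA-A receptors were transiently expressed in Xenopus oocytes and recorded by two-electrode voltage clamp. […] Efficacy is the percent modulation of the submaximal GABA EC20 ion current.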

Series [3] concerns the target T3, GABA-A receptor; alpha-3/beta-3/gamma-2 (Homo sapiens) (UniProt P18507+P28472+P34903). The series is described as follows: Efficacy at human recombinant GABAA alpha-3-beta-3-gamma-2 receptor expressed in Xenopus laevis oocytes by two electrode voltage clamp method relative to GABA. In kind it is cell-based. To be noted: Oocyte.
The target of series [4] is T4, GABA-A receptor; alpha-3/beta-3/gamma-2 (Homo sapiens, UniProt P18507+P28472+P34903).
T4 sequence (P18507 whole entry): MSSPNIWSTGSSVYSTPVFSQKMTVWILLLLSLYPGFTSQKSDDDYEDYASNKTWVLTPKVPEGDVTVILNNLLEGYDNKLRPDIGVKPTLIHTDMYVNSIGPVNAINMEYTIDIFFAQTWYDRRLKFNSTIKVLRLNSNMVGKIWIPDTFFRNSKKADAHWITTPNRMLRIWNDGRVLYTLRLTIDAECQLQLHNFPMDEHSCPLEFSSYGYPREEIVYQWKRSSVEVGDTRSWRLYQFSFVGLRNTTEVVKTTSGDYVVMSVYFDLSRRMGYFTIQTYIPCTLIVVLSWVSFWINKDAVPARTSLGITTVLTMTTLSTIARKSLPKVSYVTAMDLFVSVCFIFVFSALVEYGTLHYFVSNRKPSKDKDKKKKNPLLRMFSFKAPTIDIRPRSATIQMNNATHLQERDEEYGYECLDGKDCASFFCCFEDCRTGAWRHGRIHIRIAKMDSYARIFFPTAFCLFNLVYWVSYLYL
T4 sequence (P28472 whole entry): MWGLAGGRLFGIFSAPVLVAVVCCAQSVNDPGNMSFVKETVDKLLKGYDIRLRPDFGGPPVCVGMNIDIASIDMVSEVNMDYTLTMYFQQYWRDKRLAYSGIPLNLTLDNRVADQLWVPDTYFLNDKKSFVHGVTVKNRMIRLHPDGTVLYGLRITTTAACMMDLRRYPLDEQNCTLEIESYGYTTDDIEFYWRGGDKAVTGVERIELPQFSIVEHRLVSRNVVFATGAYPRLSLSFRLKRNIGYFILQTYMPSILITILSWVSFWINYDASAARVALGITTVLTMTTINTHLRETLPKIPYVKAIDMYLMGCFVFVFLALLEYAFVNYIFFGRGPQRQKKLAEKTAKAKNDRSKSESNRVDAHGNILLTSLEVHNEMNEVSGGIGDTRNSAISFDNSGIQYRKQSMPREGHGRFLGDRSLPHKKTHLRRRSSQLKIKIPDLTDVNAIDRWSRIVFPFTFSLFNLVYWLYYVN
T4 sequence (P34903 whole entry): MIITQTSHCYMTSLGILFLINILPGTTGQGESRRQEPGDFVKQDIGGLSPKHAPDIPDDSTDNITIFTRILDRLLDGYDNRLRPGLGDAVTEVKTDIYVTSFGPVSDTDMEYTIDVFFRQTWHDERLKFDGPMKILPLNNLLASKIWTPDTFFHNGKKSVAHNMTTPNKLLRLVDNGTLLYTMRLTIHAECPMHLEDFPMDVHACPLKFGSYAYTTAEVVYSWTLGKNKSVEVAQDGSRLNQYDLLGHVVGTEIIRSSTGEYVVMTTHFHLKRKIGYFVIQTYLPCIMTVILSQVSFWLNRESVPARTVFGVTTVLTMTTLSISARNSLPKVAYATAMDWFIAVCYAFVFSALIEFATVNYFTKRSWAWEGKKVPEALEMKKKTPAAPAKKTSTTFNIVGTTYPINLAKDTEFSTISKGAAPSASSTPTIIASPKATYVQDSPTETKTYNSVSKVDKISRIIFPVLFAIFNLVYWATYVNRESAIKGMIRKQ
The series is described as follows: Displacement of [3H]Ro 15-1788 from human recombinant GABAA alpha-3-beta-3-gamma-2 receptor expressed in L(tk-) cells. The class given is cell-based. In general terms: Loss of bound radioactivity is the signal in a displacement assay; it reports binding, not function.

The target in series [5] is T5, GABA-A receptor; alpha-2/beta-3/gamma-2 (Homo sapiens, UniProt P18507+P28472+P47869).
T5 sequence (P18507 whole entry): T4 sequence (P18507 whole entry)
T5 sequence (P28472 whole entry): T4 sequence (P28472 whole entry)
T5 sequence (P47869 whole entry): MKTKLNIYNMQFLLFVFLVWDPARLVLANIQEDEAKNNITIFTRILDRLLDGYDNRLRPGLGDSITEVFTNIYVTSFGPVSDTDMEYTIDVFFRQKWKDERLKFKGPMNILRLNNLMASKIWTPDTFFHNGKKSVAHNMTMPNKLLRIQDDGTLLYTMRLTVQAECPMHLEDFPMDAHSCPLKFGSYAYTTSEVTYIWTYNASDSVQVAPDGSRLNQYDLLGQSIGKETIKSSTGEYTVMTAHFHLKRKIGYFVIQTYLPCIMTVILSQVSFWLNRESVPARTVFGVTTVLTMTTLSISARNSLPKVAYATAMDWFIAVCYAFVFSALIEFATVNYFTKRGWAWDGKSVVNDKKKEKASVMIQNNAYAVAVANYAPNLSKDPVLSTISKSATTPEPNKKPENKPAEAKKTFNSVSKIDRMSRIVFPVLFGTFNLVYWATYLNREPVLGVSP
Nature of the series: Displacement of [3H]Ro 15-1788 from human recombinant GABAA alpha-2-beta-3-gamma-2 receptor expressed in L(tk-) cells. In kind it is cell-based.

For series [6], the target named is T6, GABA-A receptor; alpha-1/beta-3/gamma-2 (Homo sapiens, UniProt P14867+P18507+P28472).
T6 sequence (P14867 whole entry): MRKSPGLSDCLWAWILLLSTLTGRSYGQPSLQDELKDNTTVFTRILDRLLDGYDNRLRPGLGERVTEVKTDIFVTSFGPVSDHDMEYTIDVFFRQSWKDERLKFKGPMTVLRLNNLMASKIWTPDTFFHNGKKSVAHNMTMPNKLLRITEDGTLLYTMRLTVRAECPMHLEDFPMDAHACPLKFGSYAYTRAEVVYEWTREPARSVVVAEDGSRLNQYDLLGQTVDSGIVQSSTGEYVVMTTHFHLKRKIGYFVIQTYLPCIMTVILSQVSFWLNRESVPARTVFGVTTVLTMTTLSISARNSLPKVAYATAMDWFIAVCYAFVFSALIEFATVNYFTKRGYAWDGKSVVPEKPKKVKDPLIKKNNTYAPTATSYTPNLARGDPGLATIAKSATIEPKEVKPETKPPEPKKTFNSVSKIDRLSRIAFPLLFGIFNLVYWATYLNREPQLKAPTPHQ
T6 sequence (P18507 whole entry): T4 sequence (P18507 whole entry)
T6 sequence (P28472 whole entry): T4 sequence (P28472 whole entry)
The series is described as follows: Displacement of [3H]Ro 15-1788 from human recombinant GABAA alpha-1-beta-3-gamma-2 receptor expressed in L(tk-) cells. In kind it is cell-based.

The target in series [7] is T1, GABA-A receptor; alpha-1/beta-3/gamma-2 (Homo sapiens). Nature of the series: Efficacy at human recombinant GABAA alpha-1-beta-3-gamma-2 receptor expressed in L(tk-) cells by two electrode voltage clamp method relative to GABA. In kind it is cell-based. A digest of the protocol: (§1)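 Receptors stably expressed in L(tk-) fibroblasts; percent modulation of the submaximal (EC20) GABA response, multiple drug concentrations assessed.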

Series [8] addresses T2, GABA-A receptor; alpha-2/beta-3/gamma-2 (Homo sapiens). The series is described as follows: Efficacy at human recombinant GABAA alpha-2-beta-3-gamma-2 receptor expressed in L(tk-) cells by two electrode voltage clamp method relative to GABA. In kind it is cell-based. In outline:
as §1

The target in series [9] is T3, GABA-A receptor; alpha-3/beta-3/gamma-2 (Homo sapiens). Nature of the series: Efficacy at human recombinant GABAA alpha-3-beta-3-gamma-2 receptor expressed in L(tk-) cells by two electrode voltage clamp method relative to GABA. In kind it is cell-based. In outline: as §1
Series [10] can be described thus: Bioavailability in rat. The class given is ADME, organism-based. To be noted: in vivo.
Series [11] relates to Rattus norvegicus. The series is described as follows: Sedative effect in orally dosed rat at by chain-pulling assay. In kind it is functional, organism-based.
Series [12] deals with Rattus norvegicus. Nature of the series: Anxiolytic effect in rat at 3 mg/kg, po by anxiety assay. The class given is functional, organism-based. Further details: dose 3 mg/kg.
The test system of series [13] is Rattus norvegicus. Nature of the series: Receptor occupancy at GABAA receptor in rat at 1 mg/kg, po. The class given is functional.
The test system of a further series is Mus musculus. Nature of the series: Receptor occupancy in vivo by displacement of [3H]Ro 15-1788 binding from GABAA receptor in orally dosed Swiss Webster mouse. To be noted: po, read-out: ID50 (the source's name). The class given is functional.
Series [14] in a line: Half life in dog. In kind it is ADME, organism-based, Canis lupus familiaris. The following applies: in vivo.
The subject of series [15] is Rattus norvegicus. The series is described as follows: Anxiolytic effect in rat at 1 mg/kg, po by anxiolytic assay. In kind it is functional, organism-based. Further details: dose 1 mg/kg.
The nature of series [16]: Bioavailability in dog. In kind it is ADME, organism-based, Canis lupus familiaris. To be noted: in vivo.
For series [17], the system named is Rattus norvegicus. Nature of the series: Receptor occupancy at GABAA receptor in rat at 30 mg/kg, po. The class given is functional.
The test system of series [18] is Rattus norvegicus. Nature of the series: Receptor occupancy at GABAA receptor in rat at 3 mg/kg, po. In kind it is functional.
Series [19] is described as follows: Half life in rat. In kind it is ADME, organism-based. The following applies: in vivo.

In general, Ki refers to a measure of affinity in units of concentration, obtained from inhibition or displacement. As to `c1ccc(-c2nnc3c4c(c(OCc5ccccn5)nn23)C2CCC4CC2)cc1`, the results for the Efficacy in [1], in series [2] and in series [3] were 51%, 23% and 38%, respectively. Also, the inhibition constant Ki in series [4] was 12 nM.
As for `Cn1ncnc1COc1nn2c(-c3ccccc3)nnc2cc1C1CCCCC1`, the Efficacy in series [1] was 65%; in series [3] it was 109%. Besides, the Ki was found to be 14 nM in series [5], 6.2 nM in [6] and 4.8 nM in [4].
Regarding `Cc1ccc(-c2nc3ccc(C)cn3c2CC(=O)N(C)C)cc1`, the Efficacy in series [1] worked out at 160%; in series [2] it was 123%.
Regarding `Cn1ncnc1COc1nn2c(-c3ccccc3)nnc2cc1C1CCC1`, the Efficacy in series [7] was determined as 27%; in [8], 41%; in series [9], 72%. In addition, the results for the Ki in series [5], in [6] and in series [4] were 0.25 nM, 0.23 nM and 0.17 nM, respectively.
Consider `CN1C(=O)CN=C(c2ccccc2)c2cc(Cl)ccc21`, for which the Efficacy in series [2] was determined as 115%.
In the case of `c1ccc(-c2cc3nnc(-c4ccccc4)n3nc2OCc2ccccn2)cc1`, the Efficacy came to 80% in series [1] and 77% in series [3]. The Ki in [5] is 2.9 nM; in series [6] it was 1.1 nM; in series [4], 1.8 nM.
Turning to `Cn1ncnc1COc1nn2c(-c3ccccc3)nnc2cc1C(C)(C)C`, the Efficacy in series [7] was 0%; in series [9] it was 34%. Also, the Ki was determined as 0.36 nM in series [6] and 0.14 nM in series [4].
Regarding `Cn1ncnc1COc1nn2c(-c3ccccc3)nnc2cc1-c1ccccc1`, the Efficacy amounted to 94% in [1] and 115% in [3]. The Ki in [5] was 2.6 nM; in [6] it was 0.78 nM; in series [4], 1.2 nM.
Regarding `Cn1ncnc1COc1nn2c(-c3ccccc3)nnc2cc1C1CCCC1`, the values for the Efficacy in series [7] and in series [9] were 47% and 63%, respectively. Moreover, the Ki is 0.73 nM in [5], 0.38 nM in series [6] and 0.34 nM in [4].
Broadly, the bioavailability is the share of a dose that reaches the circulation, judged against a reference dose that is usually intravenous. Read a low bioavailability as little systemic uptake. By half-life is commonly meant how long it takes for the measured level to halve. Lower therefore signals fast loss. Take `CCn1ncnc1COc1nn2c(-c3ccccc3F)nnc2cc1C(C)(C)C` [MK-0777]: the results for the bioavailability in series [10] and in series [16] were 35% and 53%, respectively. Further, in the series on Rattus norvegicus [11], the outcome was inactive. In addition, the result in the series with Rattus norvegicus [12] and in the series with Rattus norvegicus [15] was Active. Also, the results for the Activity with Rattus norvegicus [13], with Rattus norvegicus [17] and in the series on Rattus norvegicus [18] were 70%, 99% and 88%, respectively. In the series with Mus musculus, the ED50 was 0.42 mg/kg. Moreover, the half-life in series [14] was 1.5 h; in [19], 1.4 h. For the same compound, the inhibitory constant (Ki) in [5] came out at 0.31 nM; in series [6], 0.27 nM; in [4], 0.2 nM.
